# TDP2 absorb – TDP2 (human) inhibition, absorbance primary screen; O95551; actives 0.34% (n = 370,000); AID 720702; recombinant TDP2, T5PNP hydrolysis, p-nitrophenol absorbance 415 nm; inhibition, % at 12.8 µM;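 active means inhibition above the mean of all tested compounds plus 3 SD, set per campaign, cut at about 25% in these data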
#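 test system = human TDP2 enzyme | input = TDP2 enzyme at 120 nM final | medium = 50 mM Tris-HCl pH 7.5 with Mg2+, KCl, DTT, BSA | also added = T5PNP substrate, 5 mM | times = 2 h at 37 °C | technique = epi absorbance | benchmarks = high control without enzyme, low control DMSO plus TDP2 | replication = each compound tested once, singlicate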
# UHRF1 binding – human UHRF1 methylated DNA binding inhibitors | inhibition, % at 4.4 µM | UHRF1 binding to methylated oligo, TR-FRET | AID 687016 | actives 0.75% (n = 370,000); in the data active means inhibition above about 21%;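 further: UHRF1 SRA domain binding a hemimethylated CpG hairpin DNA probe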
# LEDGF integ inh – blocks HIV-1 LEDGF/p75-dependent DNA integration; TR-FRET IN-LEDGF/p75 DNA integration, Eu/Cy5; inhibition, % at 3.7 µM; actives 0.64% (n = 370,000);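 active means inhibition above the screen-wide mean plus 3 SD, cut at about 13% in these data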;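 further: signal is the Cy5 over europium emission ratio at 671 and 618 nm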
# MBD2 inh – MBD2-methylated oligo binding inhibition; Q9UBB5; TR-FRET, MBD2 binding to methylated oligonucleotide; inhibition, % at 4.4 µM; actives 0.31% (n = 370,000); AID 686964; in the data active means inhibition above about 13%
# Target sequence (Q9UBB5 whole entry, looked up): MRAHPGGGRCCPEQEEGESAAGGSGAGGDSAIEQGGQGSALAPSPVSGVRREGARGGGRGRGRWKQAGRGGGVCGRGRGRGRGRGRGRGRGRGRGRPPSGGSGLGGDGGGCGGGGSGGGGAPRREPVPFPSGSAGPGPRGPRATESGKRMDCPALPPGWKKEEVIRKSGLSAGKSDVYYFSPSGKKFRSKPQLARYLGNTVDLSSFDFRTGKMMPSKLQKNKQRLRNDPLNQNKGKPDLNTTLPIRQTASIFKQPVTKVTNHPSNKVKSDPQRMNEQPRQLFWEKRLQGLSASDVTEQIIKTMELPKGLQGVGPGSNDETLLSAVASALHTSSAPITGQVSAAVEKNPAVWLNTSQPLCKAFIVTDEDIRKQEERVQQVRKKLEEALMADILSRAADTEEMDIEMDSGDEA
# IN multimer up – counter-screen for LEDGF/p75 integration inhibitors: HIV-1 integrase multimerization activators. actives 17% (n = 2,000). AID 1053131. shares compounds with LEDGF integ inh. TR-FRET HIV-1 integrase multimerization, biochemical. activation, % at 7.7 µM; in the data active means activation above about 8.9%
# TR-FRET interf – TR-FRET optical interference, LEDGF/p75 integration counter-screen | shares compounds with LEDGF integ inh | TR-FRET optical interference counterscreen, HIV-1 IN multimerization | inhibition, % at 7.7 µM | 2,000 tested, under 10 active | AID 1053135;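 active means inhibition above the mean over all tested compounds plus 3 SD, which no compound reached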
# IN-LEDGF confirm – confirmation of HIV-1 LEDGF/p75-dependent integration inhibitors. shares compounds with LEDGF integ inh. TR-FRET LEDGF/p75-dependent HIV-1 integration, biochemical. inhibition, % at 3.7 µM. actives 36% (n = 2,000); in the data active means inhibition above about 14%
# Hits are given with their value; – = inactive; · = no result shown. Sampled rows, rich in hits. Any-hit rate of the full collection: about 1.6%.
SMILES,TDP2 absorb,UHRF1 binding,LEDGF integ inh,MBD2 inh,IN multimer up,TR-FRET interf,IN-LEDGF confirm
CCOc1cc(/C=C2\C(=O)N(Cc3ccco3)C(C)=C2C(=O)OC)ccc1O,–,–,14,–,–,–,–
COc1ccc(-c2oc3cc(O)c(OC)c(O)c3c(=O)c2OC)cc1,–,–,–,–,·,·,·
CN(C)c1ccc(O)c2c1CC1CC3[C@@H](N(C)C)C(=O)C(C(N)=O)C(=O)[C@]3(O)C(=O)C1C2=O (some centres not stated),–,–,37.1,–,–,–,–
CCN(C[C@H]1N[C@@](CC)(C(=O)OC)[C@H]2C(=O)N(Cc3ccccc3)C(=O)[C@@H]12)C(=O)Nc1ccc(C(F)(F)F)cc1,–,–,66,–,–,–,–
O=c1cc(-c2ccc(O)c(O)c2)oc2cc(O)cc(O)c12,–,–,42,–,15,–,88
Cc1ccc(C)c(N2CCN(C(=O)c3ccc4nc(-c5ccco5)c(-c5ccco5)nc4c3)CC2)c1,–,–,40,–,–,–,22
O=C(CN(Cc1ccccc1)S(=O)(=O)c1ccc(F)cc1)NCCC1=CCCCC1,–,–,–,–,·,·,·
COc1cc([C@H]2OC[C@H]3[C@@H]2CO[C@H]3c2ccc(O)c(OC)c2)ccc1O,–,–,–,–,·,·,·
Cc1ccc(Nc2nc(N)nc(CN3CCC(C)CC3)n2)c(C)c1,–,–,–,–,·,·,·
O=c1cc(CSc2nnc(NC3CCCCC3)s2)nc2sccn12,–,–,–,–,·,·,·
NC(=O)CSCc1cccc(Br)c1,–,–,33,–,–,–,–
CCCn1c(N)c(N(CCOC)C(=O)c2cc(-c3ccco3)nc3ccccc23)c(=O)[nH]c1=O,–,–,–,–,·,·,·
CN(Cc1ccccc1)C(=O)COC(=O)/C=C/c1ccco1,–,–,–,–,·,·,·
CN(C)/C=C(/C(=O)c1ccccc1Cl)S(=O)(=O)c1ccccc1,–,–,–,–,·,·,·
OC(c1ccccc1)(c1ccccc1)C1CCN(CCCOc2ccc(Br)cc2)CC1,–,–,–,–,·,·,·
O=C(CCC1CCCCC1)Nc1nccs1,–,–,21,–,–,–,–
COc1c(-c2ccc(O)cc2)oc2cc(O)cc(O)c2c1=O,–,28,15,–,–,–,45
Cc1cc(CNC(=O)Cn2cc([N+](=O)[O-])cn2)c2ccccc2n1,–,–,17.4,–,–,–,–
Cc1cccc(NC(=O)Cn2nnc(-c3ccccc3F)n2)c1C,–,–,–,–,·,·,·
CCCOc1ccc(CC(=O)NCCc2ccccc2)cc1OC,–,–,14,–,–,–,–
Cc1ccc(-c2c(NC(=O)c3ccccc3)nc3ncccn23)cc1,–,–,–,–,·,·,·
N#CC1=C2SCN(Cc3ccco3)CN2C(=O)CC1c1cccc2ccccc12 (configuration not stated),–,–,54.5,–,–,–,–
CCOC(=O)c1cnc(SCC(=O)NNC(=O)c2ccco2)nc1N,–,–,72,–,–,–,–
CC(=O)Nc1ccc(C(=O)/C=C/c2ccco2)cc1,–,–,27.6,–,12.2,–,34.9
CCOc1ccccc1NC(=O)CN1CCC(NC(=O)c2ccccc2C)CC1,–,–,21,–,–,–,–
SMILES,TDP2 absorb,UHRF1 binding,LEDGF integ inh,MBD2 inh,IN multimer up,TR-FRET interf,IN-LEDGF confirm
Clc1ccc(-c2nc3ccc(Br)cn3c2Cc2ccccc2)cc1,–,–,–,–,·,·,·
Cc1cc(C(C)(C)C)cc(C)c1S(=O)(=O)N1CCN(C(=O)c2cc([N+](=O)[O-])c[nH]c2=O)CC1,–,–,28,–,–,–,–
CCOc1ccc(Cl)cc1C(c1c(C)[nH][nH]c1=O)c1c(C)[nH][nH]c1=O,–,–,–,–,·,·,·
N=C1c2ccccc2CN1NC(=O)c1cccc(S(=O)(=O)N2CCCC2)c1,–,–,89,–,–,–,–
Cn1c(=O)c2c(nc(NCc3ccccc3)n2C)n(C)c1=O,–,–,–,–,·,·,·
Cc1ccc(CN2CCCCC(NC(=O)c3ccccc3C)C2=O)cc1 (configuration not stated),–,–,–,–,·,·,·
COc1ccccc1NC(=O)CSCc1cc(=O)n2ccsc2n1,–,–,–,–,·,·,·
CC(=O)N1CCC(N(C(=O)Nc2c(F)cccc2F)C(C)C)CC1,–,–,20.5,–,–,–,–
C=CCN1C(=O)[C@@H](CC(=O)NCCCCc2ccccc2)[C@]2(C(=O)OC)CCCCC=C12,–,–,–,–,·,·,·
O=[N+]([O-])c1ccc(OC[C@@H](O)CN2CCC(C(O)(c3ccccc3)c3ccccc3)CC2)c(Cl)c1,–,–,–,–,·,·,·
CC(=O)c1ccc(S(=O)(=O)NCC2CCN(C(=O)C(=O)c3cc4ccccc4o3)CC2)cc1,–,–,–,–,·,·,·
CCOC(=O)c1ccc(NC(=O)c2nc[nH]c2C(=O)NC)cc1,–,–,18.3,–,–,–,–
COc1ccc(S(=O)(=O)Cc2ccc(C(=O)O)o2)cc1,–,–,–,–,·,·,·
CCCC[C@H](C(=O)N(C)c1cccc(OC)c1)[C@@H](O)c1ccc(C(C)=O)cc1,–,–,–,–,·,·,·
CCOC(=O)COc1ccc(S(=O)(=O)N2CCN(c3ccccc3F)CC2)cc1,–,–,–,–,·,·,·
N#C/C(=C/c1cccn1-c1cccc(C(=O)O)c1)c1ccc(Cl)cc1,–,–,–,–,·,·,·
CCOc1ccc(N(CC(=O)NC2CCCC2)S(=O)(=O)c2c(C)[nH]c(=O)[nH]c2=O)cc1,–,–,51,–,–,–,–
COC(=O)C[C@H]1C[C@H]2c3cc(NC(=O)Cc4ccncc4)ccc3O[C@H]2[C@@H](CO)O1,–,–,14.4,–,–,–,–
COc1cc(C2OCC3C(c4ccc(OC5OC(CO)C(O)C(O)C5O)c(OC)c4)OCC23)ccc1O (configuration not stated),–,–,32.5,–,33.8,–,14.9
O=C1C=C(c2cccs2)C[C@H](c2ccccc2)[C@H]1n1nnc([N+](=O)[O-])n1,–,–,14,–,–,–,18
O=C(CSc1nccc2ccccc12)N1CCN(c2ccccn2)CC1,–,–,14,–,–,–,–
CCOc1cc(/C=N/Nc2ncnc(Cl)c2N)ccc1O,–,–,–,–,·,·,·
CC1C/C=C/C=C/C=C/C=C/C(O[C@@H]2O[C@H](C)[C@@H](O)[C@H](N)[C@@H]2O)CC2OC(O)(CC(O)CC3OC3/C=C/C(=O)O1)CC(O)C2C(=O)O (some centres not stated),–,–,20.9,–,–,–,35.4

# High-throughput results from PubChem.
